By EC50 is commonly meant the concentration that produces a half-maximal response.

Activity calls are given as the source filed them. The rule behind the calls is not given here.

The first series concerns Chikungunya virus. The experiment in a line: Antiviral activity against Chikungunya virus 899 infected in African green monkey Vero cells assessed as inhibition of virus-induced cytopathic effect after 6 to 7 days by MTS assay. In kind it is functional, organism-based.
Conditions: not given
The method, boiled down: (§1)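 Cell-based CHIKV replication assay in Vero cells. EC50 is the concentration that reduces CHIKV replication by 50%. CC50 is the concentration that reduces natural growth of the host cells by 50%. […]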
For orientation: Damage to the host cells serves as the signal in cytopathic effect assays.
As for `C=C1[C@H](OC(=O)c2ccccc2)[C@@H](OC(C)=O)[C@@H](OC(C)=O)C(C)(C)/C=C/[C@H](C)C(=O)[C@@]2(O)C[C@@](C)(OC(C)=O)[C@H](O)[C@@H]2[C@H]1OC(=O)c1ccccc1`, the inhibition entry was “inactive”.

For `C=C1[C@H](OCC(C)C)[C@@H](OC(C)=O)[C@@H](OC(=O)c2cccnc2)C(C)(C)/C=C/[C@H](C)C(=O)[C@@]2(OC(C)=O)C[C@@](C)(OC(=O)c3cccnc3)[C@H](OC(C)=O)[C@@H]2[C@H]1OC(C)=O`, the inhibition result is “inactive”.

Regarding `C=C1[C@H](OC(=O)c2ccccc2)[C@@H](OC(C)=O)[C@@H](OC(=O)c2cccnc2)C(C)(C)/C=C/[C@H](C)C(=O)[C@@]2(O)C[C@@](C)(OC(=O)c3cccnc3)[C@H](OC(C)=O)[C@@H]2[C@H]1OC(C)=O`, the inhibition entry is “inactive”.

Consider `C=C1[C@H](OC(=O)c2ccccc2)[C@@H](OC(C)=O)[C@@H](OC(C)=O)C(C)(C)/C=C/[C@H](C)C(=O)[C@@]2(O)C[C@@](C)(OC(C)=O)[C@H](O)[C@@H]2[C@H]1OCC(C)C`, for which the inhibition result was “inactive”.

Turning to `C=C1[C@H](OCC(C)C)[C@@H](OC(C)=O)[C@@H](OC(C)=O)C(C)(C)/C=C/[C@H](C)C(=O)[C@@]2(O)C[C@@](C)(OC(C)=O)[C@H](OC(=O)c3ccccc3)[C@@H]2[C@H]1OCC(C)C`, the inhibition entry is “inactive”.

Regarding `C=C1[C@H](OC(=O)c2ccccc2)[C@@H](OC(C)=O)[C@@H](OC(C)=O)C(C)(C)/C=C/[C@H](C)C(=O)[C@@]2(O)C[C@@](C)(OC(C)=O)[C@H](OCC(C)C)[C@@H]2[C@H]1OCC(C)C`, the inhibition result is “inactive”.

Take `C=C1[C@H](OC(=O)c2ccccc2)[C@@H](OC(C)=O)[C@@H](OC(C)=O)C(C)(C)/C=C/[C@H](C)C(=O)[C@@]2(O)C[C@@](C)(OC(C)=O)[C@H](OC(C)=O)[C@@H]2[C@H]1OCC(C)C`: the inhibition result is “inactive”.

For the compound `CC(=O)O[C@H]1[C@@H](OC(C)=O)C(C)(C)/C=C/[C@H](C)C(=O)[C@@]2(OC(C)=O)C[C@@](C)(OC(C)=O)[C@H](O)[C@@H]2[C@H]2OC(=O)CC[C@@]2(OC(C)=O)[C@@H]1OCC(C)C`, the inhibition entry is “inactive”.

As for `CC(=O)O[C@H]1[C@@H](OC(C)=O)C(C)(C)/C=C/[C@@](C)(O)C(=O)[C@@]2(O)C[C@@](C)(OC(C)=O)[C@H](OC(C)=O)[C@@H]2[C@H]2OC(=O)CC[C@@]2(OC(C)=O)[C@@H]1OCC(C)C`, the inhibition entry is “inactive”.

As to `C=C1[C@H](OC(=O)c2ccccc2)[C@@H](O)[C@@H](OC(C)=O)C(C)(C)/C=C/[C@H](C)C(=O)[C@@]2(O)C[C@@](C)(OC(C)=O)[C@H](O)[C@@H]2[C@H]1OC(=O)c1ccccc1`, the inhibition result was “inactive”.

In the case of `C=C1[C@H](OCC(C)C)[C@@H](OC(C)=O)[C@@H](OC(C)=O)C(C)(C)/C=C/[C@H](C)C(=O)[C@@]2(O)C[C@@](C)(OC(C)=O)[C@H](OC(=O)COC(=O)c3ccccc3)[C@@H]2[C@H]1OC(C)=O`, the inhibition result was “inactive”.

As to `CC(=O)O[C@H]1[C@@H](OC(C)=O)C(C)(C)/C=C/[C@@](C)(O)C(=O)[C@@]2(OC(C)=O)C[C@@](C)(OC(C)=O)[C@H](OC(C)=O)[C@@H]2[C@H]2OC(=O)CC[C@@]2(OC(C)=O)[C@@H]1OCC(C)C`, the inhibition entry is “inactive”.

In the case of `C=C1[C@H](OC(=O)c2ccccc2)[C@@H](OC(C)=O)[C@@H](OC(C)=O)C(C)(C)/C=C/[C@H](C)C(=O)[C@@]2(O)C[C@H](C)[C@H](OC(C)=O)[C@@H]2[C@H]1OCC(C)C`, the inhibition result was “inactive”.

For `C=C1[C@H](OC(=O)c2ccccc2)[C@@H](OC(C)=O)[C@@H](OC(=O)c2cccnc2)C(C)(C)/C=C/[C@H](C)C(=O)[C@@]2(O)C[C@@](C)(OC(=O)c3cccnc3)[C@H](OC(C)=O)[C@@H]2[C@H]1OCC(C)C`, the inhibition entry is “inactive”.

With `C=C1[C@H](O)[C@H]2[C@@H](OC(=O)c3ccccc3)[C@](C)(O)C[C@]2(O)C(=O)[C@@H](C)/C=C/C(C)(C)[C@H](OC(C)=O)[C@H](OC(C)=O)[C@H]1OC(=O)c1ccccc1`, the inhibition entry is “inactive”.

Regarding `C=C1[C@H](OC(=O)c2ccccc2)[C@@H](OC(C)=O)[C@@H](OC(=O)c2cccnc2)C(C)(C)/C=C/[C@H](C)C(=O)[C@@]2(OC(C)=O)C[C@@](C)(OC(=O)c3cccnc3)[C@H](OC(C)=O)[C@@H]2[C@H]1OC(C)=O`, the inhibition result was “inactive”.

On to `C=C1[C@H](OC(=O)c2ccccc2)[C@@H](OC(C)=O)[C@@H](OC(C)=O)C(C)(C)/C=C/[C@H](C)C(=O)[C@@]2(O)C[C@@](C)(O)[C@H](OC(C)=O)[C@@H]2[C@H]1OCC(C)C`, for which the inhibition result was “inactive”.

On to `CC(=O)O[C@H]1[C@@H](OC(C)=O)C(C)(C)/C=C/[C@@](C)(O)C(=O)[C@@]2(O)C[C@@](C)(OC(C)=O)[C@H](OC(C)=O)[C@@H]2[C@H]2OC(=O)CC[C@@]2(OCC(C)C)[C@@H]1OCC(C)C`, for which the inhibition result is “inactive”.

The same series, now with this note: Chikungunya virus, 899, Vero.
On to `CC/C=C\C/C=C/C=C\C(=O)O[C@@H]1[C@@H](C)[C@]2(O)[C@@H]3C=C(C)C(=O)[C@H]3CC(CO)=C[C@H]2[C@@H]2C(C)(C)[C@]12OC(=O)C(C)C`, for which the EC50 was 12600 nM.

`CCC/C=C/C=C/C=C\C(=O)O[C@@H]1[C@@H](C)[C@]2(O)[C@@H]3C=C(C)C(=O)[C@H]3CC(CO)=C[C@H]2[C@@H]2C(C)(C)[C@]12OC(=O)C(C)C`: the EC50 was 400 nM.

Consider `CCCCC/C=C/C=C\C(=O)O[C@@H]1[C@@H](C)[C@]2(O)[C@@H]3C=C(C)C(=O)[C@H]3CC(CO)=C[C@H]2[C@@H]2C(C)(C)[C@]12OC(=O)C(C)C`, for which the EC50 was found to be 900 nM.

Regarding `CCC/C=C/C=C\C(=O)O[C@@H]1[C@@H](C)[C@]2(O)[C@@H]3C=C(C)C(=O)[C@H]3CC(CO)=C[C@H]2[C@@H]2C(C)(C)[C@]12OC(=O)C(C)C`, the EC50 turned out to be 600 nM.

Test system in the next series: not listed separately
The experiment in a line: Selectivity index, ratio of CC50 for African green monkey Vero cells to EC50 for Chikungunya virus 899 infected in African green monkey Vero cells. In kind it is toxicity. Particulars: read-out: Selectivity Index. The method, boiled down: as §1
`CC/C=C\C/C=C/C=C\C(=O)O[C@@H]1[C@@H](C)[C@]2(O)[C@@H]3C=C(C)C(=O)[C@H]3CC(CO)=C[C@H]2[C@@H]2C(C)(C)[C@]12OC(=O)C(C)C`: the selectivity ratio was found to be 4.

On to `CCC/C=C/C=C/C=C\C(=O)O[C@@H]1[C@@H](C)[C@]2(O)[C@@H]3C=C(C)C(=O)[C@H]3CC(CO)=C[C@H]2[C@@H]2C(C)(C)[C@]12OC(=O)C(C)C`, for which the selectivity ratio is 34.

Take `CCCCC/C=C/C=C\C(=O)O[C@@H]1[C@@H](C)[C@]2(O)[C@@H]3C=C(C)C(=O)[C@H]3CC(CO)=C[C@H]2[C@@H]2C(C)(C)[C@]12OC(=O)C(C)C`: the selectivity ratio stood at 6.

As to `CCC/C=C/C=C\C(=O)O[C@@H]1[C@@H](C)[C@]2(O)[C@@H]3C=C(C)C(=O)[C@H]3CC(CO)=C[C@H]2[C@@H]2C(C)(C)[C@]12OC(=O)C(C)C`, the selectivity ratio was determined as 41.

(Values after ChEMBL document CHEMBL4251674, “Bioactivity-Based Molecular Networking for the Discovery of Drug Leads in Natural Product Bioassay-Guided Fractionation” (J Nat Prod, 2018).)
